This is a sample that favours compounds with a hit; in the whole collection about 2.3% have one here.
TRPC4 block = inhibitors of mouse TRPC4 channel; actives 0.39% (n = 300,000); AID 2247; B-score at 10 µM; HEK293 TRPC4beta/mu-opioid, DAMGO-evoked Fluo4 calcium flux; stronger effect = lower value; Q9QUQ5;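 active = B-score over 3 SD under the library average, no early fluorescence shift, positive overall ratio signal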
Target sequence (Q9QUQ5 whole entry, looked up): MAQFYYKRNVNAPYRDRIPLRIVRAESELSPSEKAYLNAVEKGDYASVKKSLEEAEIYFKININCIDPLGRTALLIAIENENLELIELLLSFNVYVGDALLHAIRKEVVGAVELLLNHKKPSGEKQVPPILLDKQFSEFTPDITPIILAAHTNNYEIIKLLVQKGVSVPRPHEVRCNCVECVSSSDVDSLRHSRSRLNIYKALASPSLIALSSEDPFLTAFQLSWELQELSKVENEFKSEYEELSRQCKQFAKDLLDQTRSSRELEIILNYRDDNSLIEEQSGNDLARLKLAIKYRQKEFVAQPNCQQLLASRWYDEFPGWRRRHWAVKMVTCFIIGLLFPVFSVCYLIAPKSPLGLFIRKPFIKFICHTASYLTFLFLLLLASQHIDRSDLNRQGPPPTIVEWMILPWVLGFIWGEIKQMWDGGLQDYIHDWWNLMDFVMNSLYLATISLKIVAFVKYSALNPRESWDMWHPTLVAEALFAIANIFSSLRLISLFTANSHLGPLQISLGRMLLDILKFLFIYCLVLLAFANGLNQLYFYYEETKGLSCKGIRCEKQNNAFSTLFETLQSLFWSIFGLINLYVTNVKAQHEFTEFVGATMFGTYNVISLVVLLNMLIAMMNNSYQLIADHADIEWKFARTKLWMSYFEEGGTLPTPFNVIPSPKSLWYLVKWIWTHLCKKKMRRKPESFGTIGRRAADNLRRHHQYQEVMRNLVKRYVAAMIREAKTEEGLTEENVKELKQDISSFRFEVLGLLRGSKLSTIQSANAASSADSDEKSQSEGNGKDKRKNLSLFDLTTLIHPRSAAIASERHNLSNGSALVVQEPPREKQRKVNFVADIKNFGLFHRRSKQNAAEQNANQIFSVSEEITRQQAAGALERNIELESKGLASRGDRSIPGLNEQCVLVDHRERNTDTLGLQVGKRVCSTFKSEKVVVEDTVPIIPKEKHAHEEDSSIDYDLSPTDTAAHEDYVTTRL
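material = TRPC4beta/mu-opioid receptor HEK293 cell line | probe or stimulus = sequential submaximal and maximal DAMGO stimulation | compound dosing = one concentration per compound | measured by = Fluo4 Ca2+ flux fluorescence | evaluation = integrated fluorescence ratio relative to baseline, converted to per-well B score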
TRPC6 inhibitor = mouse TRPC6 channel inhibition. Q61143. HEK293-TRPC6, membrane potential dye, ACh-evoked depolarization; stronger effect = lower value. B-score at 10 µM. actives 1.1% (n = 310,000);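 active = B-score under library mean minus 3 SD, initial fluorescence not abnormally high, positive integrated signal ratio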;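 also: B-score derived from integrated fluorescence ratio over the kinetic read; more negative B-score means stronger inhibition of depolarization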
TRPC6 act = activates the mouse TRPC6 cation channel; B-score at 10 µM; Q61143; HEK293-TRPC6 membrane potential dye fluorescence; stronger effect = higher value; actives 0.13% (n = 310,000);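 active = B-score of the integrated fluorescence ratio above library mean plus 3 SD, and starting fluorescence ratio within library mean plus 5 SD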;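 also: higher score means more depolarization so channel activation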
TRPC4 PAM = allosteric potentiators of mouse TRPC4 channel; HEK293 TRPC4beta/mu-opioid, DAMGO EC20, Fluo-4 Ca2+ flux; stronger effect = higher value; B-score at 10 µM; actives 0.42% (n = 310,000); AID 2227;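 active = B-score of calcium response area above 5 SD of library B-scores, with initial fluorescence ratio within 5 SD of library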;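 also: B-score of integrated fluorescence ratio over time as area under calcium response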
TRPC4 agonist = opens the mouse TRPC4 cation channel. Q9QUQ5. HEK293 TRPC4beta/mu-opioid, Fluo4 calcium fluorescence; stronger effect = higher value. B-score at 10 µM. actives 0.49% (n = 310,000);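 active = B-score above 5 SD of library B-scores, and initial fluorescence ratio not above library mean plus 5 SD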;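 also: positive B-score marks a calcium rise read as TRPC4 activation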
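System – HEK293 cells stably co-expressing mouse TRPC4beta and mu-opioid receptor · Signal – Fluo4 calcium-sensitive dye fluorescence, kinetic, 1 Hz baseline · Benchmarks – buffer (low) and maximal DAMGO (high) · Read-out – B score of integrated fluorescence ratio per well · Incubation – dye loading 45 min room temperature, 110 s kinetic read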
An asterisk follows results filed as active; i = inactive; / = no result shown; ! = not confirmed by another sample.

SMILES | TRPC4 block | TRPC6 inhibitor | TRPC6 act | TRPC4 PAM | TRPC4 agonist
CCCn1c(C2CCCN2c2nc(-c3ccc(C)cc3)cs2)nc2ccccc21 (stereo not drawn) | i | i | i | i | 46*
CN1CCN(CC(=O)Nc2c(C(=O)c3ccccc3)oc3ccccc23)CC1 | i | i | i | i | i
CC(=O)Nc1ccc(OCC(=O)NC(C)c2ccc(F)cc2)cc1 (stereo not drawn) | i | i | i | i | i
O=C(c1c(O)c2ccccc2oc1=O)C1CCCCC1 | i | i | i | i | i
CC(C)(C)C(=O)NC1CC2CCCC(C1)N2C(=O)Nc1cccc(Cl)c1 (stereo not drawn) | i | i | i | i | i
Cc1cc(Cl)c(S(=O)(=O)NC2CCCC2)cc1OCC(N)=O | i | i | i | i | i
Cc1cc(Br)cc(C)c1OCCCCN(C)C | i | i | i | 35* | i
O=C(N/N=C/c1cccnc1)c1ccccc1OCc1ccc(Cl)cc1 | -6* | i | i | i | 100*
CCOCCCNCc1cc(Br)ccc1OCc1ccccc1 | -6* | i | i | i | i
Cc1ccccc1OCCCCCn1ccnc1 | i | i | i | i | 61*
CC(C)(C)[C@]1(O)CCN2C[C@H]3c4ccccc4CCc4cccc(c43)[C@@H]2C1 | i | i | i | i | 61*
CCN1CCN(c2ncnc3sc(C)c(-c4ccccc4)c23)CC1 | i | i | i | i | 86*
O=C(O)Cc1cn(-c2ccccc2)nc1-c1ccccc1 | i | i | i | i | i
O=C(CC1CCCCC1)c1c(O)c2ccccc2oc1=O | i | i | i | i | 99*
CC(C)CCn1c(=O)c2ccccc2n2c(CCC(=O)NC3CCN(Cc4ccccc4)CC3)nnc12 | i | i | i | i | i
Cc1ccc(C)c(-n2cc(CN3CCCN(C=O)CC3)c(-c3ccccc3)n2)c1 | i | i | i | i | 72*
Cc1ccc(NS(=O)(=O)c2cc([N+](=O)[O-])ccc2NNC(=S)Nc2cc(C)ccc2C)c(C)c1 | i | i | i | 16* | i
Cc1ncsc1CCOC(=O)c1cccc([N+](=O)[O-])c1 | -6*! | i | i | i | i
Cc1nnc2c(N3CCN(CCO)CC3)nc3ccccc3n12 | i | i | i | i | i
NCCNC(=O)c1c(O)c2cccc3c2n(c1=O)CCC3 | i | i | i | i | 104*
Cc1ccc(-c2nn(C)c(=O)c3ccccc23)cc1CN1CCCCC1 | i | i | i | i | i
CN1CCN(CCCNC(=O)CN2C(=O)COc3ccccc32)CC1 | -6* | i | i | i | i
O=Cc1cccc(OCc2cccc3ccccc23)c1 | i | i | i | i | i
O=C(Nc1ccncc1)c1ccc(Cl)c(S(=O)(=O)N2CCCC2)c1 | i | i | i | i | i
O=C(CSc1nc(=O)n(CCN2CCOCC2)c2c1CCC2)Nc1ccc(OC(F)(F)F)cc1 | -6* | i | i | i | i
SMILES | TRPC4 block | TRPC6 inhibitor | TRPC6 act | TRPC4 PAM | TRPC4 agonist
C=CCNC(=S)N1CCN(c2ccccc2Cl)CC1 | i | i | i | i | i
CCOC(=O)C1(CCCc2ccccc2)CCN(C(=O)CCN2CCCCC2=O)CC1 | i | i | i | i | i
O=c1c(Cc2ccc(F)cc2)c(O)ccn1Cc1ccc(F)cc1 | i | i | i | i | i
CCOC(=O)C1CCN(C(=O)COC(=O)CN(C)S(=O)(=O)c2ccc(NC(C)=O)cc2)CC1 | i | i | i | i | i
COc1ccccc1C1(CCNC(C)c2cccs2)CCOC(C(C)C)C1 (stereo not drawn) | i | i | i | i | 77*
CCC(=O)N1CCc2cc(Br)cc(S(=O)(=O)NCCCN(C)Cc3ccccc3)c21 | i | i | i | 40* | 82*
O=C(c1ccc(COc2ccccc2Br)cc1)N1CCCCCC1 | i | i | i | 12* | i
COc1ccc(C2Nc3ccccc3C(=O)N2Cc2ccco2)cc1COc1ccc(NC(C)=O)cc1 (stereo not drawn) | i | i | i | i | 110*
COc1cccc(N2CCN(Cc3nc4scc(-c5ccccc5)c4c(=O)[nH]3)CC2)c1 | i | i | i | i | i
Cc1ccccc1NC(=O)CN1CCN(C)CC1 | i | i | i | i | i
CC1Cc2ccccc2C(CCc2ccccc2)=N1 (stereo not drawn) | i | i | i | i | i
COc1ccc(C)c(NC(=O)NCCc2cnc[nH]2)c1 | i | i | i | i | 129*
Clc1ccccc1OCCCCn1ccnc1 | i | i | i | i | i
CC(C)(C)c1ccc(OCC(=O)N(Cc2cccs2)C2CCS(=O)(=O)C2)cc1 (stereo not drawn) | i | i | i | i | i
Cc1cccc(NC(=O)CNC(=O)CN2C(=O)NC3(CCCCC3C)C2=O)c1C (stereo not drawn) | i | i | i | 17* | i
COc1ccc([N+](=O)[O-])cc1N(CC(=O)NCC1CCCO1)S(C)(=O)=O (stereo not drawn) | i | i | i | i | i
CC(=O)[C@H]1[C@@H]2C(=O)N(c3cccc(Cl)c3)C(=O)[C@@H]2[C@H]2c3ccccc3C=CN21 | i | i | i | i | i
O=C(c1cccc(S(=O)(=O)N2CCCC2)c1)N1CCN(c2ccccc2F)CC1 | i | i | i | i | i
COc1ccc(C(O)P(=O)(OC(C)C)OC(C)C)c(OC)c1 (stereo not drawn) | i | i | i | i | i
O=C(CN1CCCCC1)Nc1cc(Cl)ccc1Oc1ccccc1 | i | i | i | i | i
O=C(CNC(=O)c1ccc(Cl)cc1)NCCCn1ccnc1 | i | i | i | i | i
Cc1ccc(Nc2c(N)c(=O)oc3ccccc23)cc1 | i | i | i | 31* | i
CCOC(=O)C1=C(C(F)(F)F)Nc2ncnn2C1c1ccc(OC)c(OC)c1OC (stereo not drawn) | i | i | i | i | i
COCCNC(=O)/C(C#N)=C/c1cc(C(C)C)c(OC)cc1C | i | i | i | 17* | i
CCN(CC)CCOC(=O)C1(c2ccc(OC)c(OC)c2)CCCC1 | i | i | i | i | i
COc1ccc(-c2csc(NCc3ccco3)n2)cc1C | i | i | i | i | i
CN(C)CCC1Sc2ccccc2Oc2ccccc21 (stereo not drawn) | -6* | i | i | i | i

Source: PubChem BioAssay
